Measured values reported in article PMC6645473 (ACS Omega, 2018).
“Also recorded” adds a separate entry of the source. Where no end group is shown, it is not given here. [ ]: non-standard residue; d: D form. Aib = CC(C)(N)C(=O)O

Experiments:
Aβ1–42 [1] = biological target: T1, Aβ1–42 (Homo sapiens, UniProt P05067); assay: Circular dichroism secondary structure analysis of Aβ1–42; format: biochemical; settings: CD, Aβ1–42/peptide 1:5, 12 h, 37 °C
Method in brief: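 Aβ1–42 (NaOH stock diluted to 20 μM in sodium phosphate buffer) mixed 1:5 with test peptide (TFE stock diluted to 100 μM), 12 h at 37 °C. Spectra taken at 0 and 12 h, 190–260 nm, 37 °C, 1 mm cell, 50 nm/min, 2 nm bandwidth, averaging 3 scans. Buffer blank and inhibitor-alone spectra subtracted, then deconvolution into secondary-structure percentages.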

[2] = tested on: Aβ1–40 toxicity for PC-12 cells; assay: MTT cell viability assay with Aβ1–40; format: cell-based; settings: data not shown
Aβ1–42 [3] = biological target: T1, Aβ1–42; assay: ThT fluorescence assay of Aβ1–42 aggregation; format: biochemical; settings: Aβ1–42 2 μM + peptide 20 μM (1:10), Aβ1–42 alone = 100%, n = 3
Method in brief: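 Aβ1–42 (2 μM) was incubated with test peptide at 1:10 in wells containing ThT (2.5 μM, glycine-NaOH pH 8.5), at 37 °C with shaking at 200 rpm. Fluorescence (ex 445/em 485 nm) was read at intervals over 7 days. Blank was subtracted, and RFU was normalized to the Aβ1–42-alone rise over ThT alone (100%). Triplicates were averaged.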

[4] = tested on: Aβ1–42 toxicity in PC-12 cells; assay: MTT cell viability assay, Aβ1–42 co-incubated with tetrapeptides; format: cell-based; settings: calculated from OD570 of MTT assay in PC-12 cells
Method in brief: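 PC-12 cells were grown in F-12K with 5% FBS and 10% horse serum and used at 70% confluence. For the assay, medium was switched to F-12K with 10% FBS, and cells were seeded at 17 000/well overnight. Monomerized Aβ1–42 was added with test peptide (DMSO stock diluted in PBS; 1:1, 1:5, 1:10) for 6 h. MTT was then added for 4 h, followed by DMSO solubilization and OD570. Inhibition % = 100×(OD peptide+Aβ − OD Aβ)/(OD control − OD Aβ).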

[5] = Electron microscopy of tetrapeptides incubated alone; format: physicochemical; settings: HRTEM and STEM, peptide alone in SPB pH 7.4, 37 °C, 72 h
Method in brief: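 Test peptide stock (5 mM in DMSO) diluted to 250 μM in 10 mM SPB, pH 7.4, and incubated alone at 37 °C for 72 h. A droplet is fixed on carbon-coated copper grids with 0.5% glutaraldehyde, washed with ultrapure water and negatively stained with 2% uranyl acetate. Grids are imaged by HRTEM/STEM at 120 keV.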

Aβ1–42 [6] = biological target: T1, Aβ1–42; assay: Electron microscopy; settings: HRTEM and STEM, Aβ1–42/test peptide 1:5, 37 °C, 72 h
Method in brief: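 HFIP-treated Aβ1–42 (50 μM in 10 mM sodium phosphate buffer, pH 7.4) mixed in equal volumes with test or control tetrapeptide (250 μM, from DMSO stock) to give 1:5, then held 72 h at 37 °C. Peptides alone were imaged too. Samples were fixed on carbon-coated copper grids with 0.5% glutaraldehyde, washed in water, negatively stained with 2% uranyl acetate and imaged at 120 keV.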

T1 sequence (P05067 672-713): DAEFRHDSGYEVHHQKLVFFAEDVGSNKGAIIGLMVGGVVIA

Substance	random coil form of Aβ1–42 co-incubated with inhibitor (Aβ1–42 [1]; Aβ1–42 alone at 12 h 42.3%)	β-sheet conformation of Aβ1–42 co-incubated with inhibitor (Aβ1–42 [1]; Aβ1–42 alone at 12 h 47.1%)	inhibition of Aβ1–40 toxicity [2]	RFU, time-dependent ThT study (Aβ1–42 [3]; at 24 h)	RFU, time-dependent ThT study (Aβ1–42 [3]; at 3 days)	RFU, time-dependent ThT study (Aβ1–42 [3]; at 5 days)	RFU, time-dependent ThT study (Aβ1–42 [3]; at 7 days)	inhibition (%) of Aβ1–42 (2 μM) ([4]; test peptide 2 μM)	inhibition (%) of Aβ1–42 (2 μM) ([4]; test peptide 10 μM)	self-aggregation of peptide incubated alone [5]	morphology of Aβ1–42 aggregates upon co-incubation (Aβ1–42 [6])	inhibition (%) of Aβ1–42 (2 μM) ([4]; test peptide 20 μM)
V[Aib]IA [compound 20]	58.5%	14.2%	did not show inhibition; also recorded: lack of activity	6%	4%	10.9%	11.4%	0%	22.0%	did not exhibit any self-aggregation	no such aggregates were formed	–
VVI[dF] [compound 43]	–	–	–	–	–	–	–	0%	0%	large clusters of amorphous aggregates	small truncated aggregates were found in bunches	4.0%
